Results as given in ChEMBL document CHEMBL4396869, “Design and Synthesis of Selective Phosphodiesterase 4D (PDE4D) Allosteric Inhibitors for the Treatment of Fragile X Syndrome and Other Brain Disorders” (J Med Chem, 2019).
Activity calls are given as the source filed them. No cut-off for these calls is given here.

Legend:
[1] = Stability in human liver microsomes assessed as parent compound remaining at 1 uM measured after 30 mins by LC-MS/MS analysis; assay type: ADME, Microsome; conditions: read-out: Stability
Method in brief: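 Liver microsome stability run by a contract lab using standard protocols. Parent compound remaining measured after 30 min incubation.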

[2] = Protein binding in dog plasma; assay type: ADME, cell-free, Canis lupus familiaris; conditions: read-out: PPB
Cytochrome P450 3A4 = Cytochrome P450 3A4 (Homo sapiens, UniProt P08684); assay: Inhibition of CYP3A4 (unknown origin) by fluorescence-based assay; assay type: ADME
Method in brief: (§1)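 CYP inhibition run with a fluorescent substrate by a contract laboratory under standard protocols; IC50 reported.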

Cytochrome P450 2D6 = Cytochrome P450 2D6 (Homo sapiens, UniProt P10635); assay: Inhibition of CYP2D6 (unknown origin) by fluorescence-based assay; assay type: ADME; method in brief: as §1
Cytochrome P450 2C9 = Cytochrome P450 2C9 (Homo sapiens, UniProt P11712); assay: Inhibition of CYP2C9 (unknown origin) by fluorescence-based assay; assay type: ADME; method in brief: as §1
[3] = (§2) Inhibition of recombinant human His6-tagged PDE4D7 UCR1 S129D mutant expressed in baculovirus infected Sf9 insect cells using cAMP as substrate preincubated for 5 to 10 mins followed by substrate addition and measured for 10 mins by yeast myokinase/pyruvate kinase/lactate dehydrogenase-coupled fluorescence assay relative to control
[4] = as §2, with “PDE4D3” for “PDE4D7”, “S54D” for “S129D”
[5] = biological target: Voltage-gated inwardly rectifying potassium channel KCNH2 (Homo sapiens, UniProt Q12809); assay: Inhibition of human ERG
[6] = Half life in C57Bl6 mouse; assay type: ADME; conditions: in vivo
[7] = as §2, with “PDE4D UCR2 deletion” for “PDE4D7 UCR1 S129D”, “mutant catalytic domain” for “mutant”
[8] = Oral bioavailability in rat; assay type: ADME, organism-based; conditions: in vivo
[9] = Toxicity in rat assessed as pulmonary effect up to 60 mg/kg, po; assay type: organism-based; conditions: in vivo
[10] = Toxicity in rat assessed as inappetence at 100 mg/kg, po; assay type: organism-based; conditions: in vivo
[11] = Toxicity in dog assessed as weight loss at 100 mg/kg, po; assay type: organism-based, Canis lupus familiaris; conditions: in vivo
[12] = Vascular toxicity in rat measured for 28 days; conditions: in vivo, 672 h
Mustela putorius furo = assay: Induction of emesis in ferret up to 30 mg/kg, po; assay type: organism-based; conditions: in vivo
Cynomolgus monkey = assay: Induction of emesis in cynomolgus monkey up to 50 mg/kg, po; assay type: organism-based, Macaca fascicularis; conditions: in vivo
[13] = biological target: T1, 3',5'-cyclic-AMP phosphodiesterase 4B (Homo sapiens, UniProt Q07343); assay: Inhibition of recombinant N-terminal GST-tagged full length human PDE4B1 expressed in baculovirus infected Sf9 cells using FAM-cAMP as substrate incubated for 60 mins by fluorescence assay; conditions: sf9, 1 h
[14] = biological target: Dual specificity calcium/calmodulin-dependent 3',5'-cyclic nucleotide phosphodiesterase 1B (Homo sapiens, UniProt Q01064); assay: Inhibition of recombinant human full length N-terminal GST-tagged PDE1B expressed in baculovirus infected Sf9 insect cells using FAM-cAMP as substrate measured after 1 hr by fluorescence assay; conditions: sf9, 1 h
[15] = biological target: Dual specificity calcium/calmodulin-dependent 3',5'-cyclic nucleotide phosphodiesterase 1C (Homo sapiens, UniProt Q14123); assay: Inhibition of recombinant human N-terminal GST-tagged PDE1C (2 to 634 residues) expressed in baculovirus infected Sf9 insect cells using FAM-cAMP as substrate measured after 1 hr by fluorescence assay; conditions: sf9, 1 h
[16] = biological target: cGMP-dependent 3',5'-cyclic phosphodiesterase (Homo sapiens, UniProt O00408); assay: Inhibition of recombinant human full length N-terminal thrombin cleavage site-fused/GST-tagged PDE2A expressed in baculovirus infected Sf9 insect cells using FAM-cAMP as substrate measured after 60 mins by fluorescence assay; conditions: sf9, 1 h
[17] = biological target: cGMP-inhibited 3',5'-cyclic phosphodiesterase 3A (Homo sapiens, UniProt Q14432); assay: Inhibition of recombinant human N-terminal His/GST-tagged PDE3A (669 to 1141 residues) expressed in baculovirus infected Sf9 insect cells using cAMP as substrate
[18] = biological target: T2, 3',5'-cyclic-AMP phosphodiesterase 4A (Homo sapiens, UniProt P27815); assay: Inhibition of recombinant N-terminal GST-tagged human PDE4A10 (2 to 825 residues) expressed in baculovirus infected Sf9 cells using FAM-cAMP as substrate incubated for 60 mins by fluorescence assay; conditions: sf9, 1 h
[19] = Inhibition of recombinant N-terminal GST-tagged full length human PDE4A1A expressed in baculovirus infected Sf9 cells using FAM-cAMP as substrate incubated for 60 mins by fluorescence assay; conditions: sf9, 1 h
[20] = biological target: T2, 3',5'-cyclic-AMP phosphodiesterase 4A; assay: Inhibition of recombinant N-terminal GST tagged human PDE4A4B (2 to end residues) expressed in Sf9 cells using FAM-cAMP as substrate incubated for 60 mins by fluorescence assay; conditions: sf9, 1 h
[21] = biological target: T1, 3',5'-cyclic-AMP phosphodiesterase 4B; assay: Inhibition of recombinant N-terminal GST-tagged/C-terminal His-tagged full length human PDE4B2 expressed in baculovirus infected Sf9 cells using FAM-cAMP as substrate incubated for 60 mins by fluorescence assay; conditions: sf9, 1 h
[22] = biological target: T1, 3',5'-cyclic-AMP phosphodiesterase 4B; assay: Inhibition of recombinant human N-terminal GST-tagged PDE4B3 (2 to 721 residues) expressed in baculovirus infected Sf9 cells using FAM-cAMP as substrate incubated for 60 mins by fluorescence assay; conditions: sf9, 1 h
[23] = biological target: 3',5'-cyclic-AMP phosphodiesterase 4D (Homo sapiens, UniProt Q08499); assay: Inhibition of recombinant human N-terminal GST-tagged PDE4D2 (2 to 507 residues) expressed in baculovirus infected Sf9 cells using FAM-cAMP as substrate incubated for 60 mins by fluorescence assay; conditions: sf9, 1 h
[24] = biological target: cGMP-specific 3',5'-cyclic phosphodiesterase (Homo sapiens, UniProt O76074); assay: Inhibition of recombinant human N-terminal GST-tagged PDE5A1 expressed in baculovirus infected Sf9 cells using FAM-cGMP as substrate incubated for 60 mins by fluorescence assay; conditions: sf9, 1 h
[25] = biological target: High affinity 3',5'-cyclic-AMP phosphodiesterase 7A (Homo sapiens, UniProt Q13946); assay: Inhibition of recombinant human N-terminal GST-tagged PDE7A2 (122 to end residues) expressed in baculovirus infected Sf9 cells using FAM-cAMP as substrate incubated for 60 mins by fluorescence assay; conditions: sf9, 1 h
[26] = biological target: High affinity cAMP-specific and IBMX-insensitive 3',5'-cyclic phosphodiesterase 8A (Homo sapiens, UniProt O60658); assay: Inhibition of recombinant human full length N-terminal GST-tagged PDE8A1 expressed in baculovirus infected Sf9 cells using FAM-cAMP as substrate incubated for 60 mins by fluorescence assay; conditions: sf9, 1 h
[27] = biological target: High affinity cGMP-specific 3',5'-cyclic phosphodiesterase 9A (Homo sapiens, UniProt O76083); assay: Inhibition of recombinant human full length N-terminal GST-tagged PDE9A2 expressed in baculovirus infected Sf9 cells using FAM-cGMP as substrate incubated for 60 mins by fluorescence assay; conditions: sf9, 1 h
[28] = biological target: cAMP and cAMP-inhibited cGMP 3',5'-cyclic phosphodiesterase 10A (Homo sapiens, UniProt Q9Y233); assay: Inhibition of recombinant human full length N-terminal GST-tagged PDE10A2 expressed in baculovirus infected Sf9 cells using FAM-cAMP as substrate incubated for 60 mins by fluorescence assay; conditions: sf9, 1 h
[29] = Cmax in ICR mouse at 30 mg/kg, po; conditions: in vivo

T1 sequence (Q07343 whole entry): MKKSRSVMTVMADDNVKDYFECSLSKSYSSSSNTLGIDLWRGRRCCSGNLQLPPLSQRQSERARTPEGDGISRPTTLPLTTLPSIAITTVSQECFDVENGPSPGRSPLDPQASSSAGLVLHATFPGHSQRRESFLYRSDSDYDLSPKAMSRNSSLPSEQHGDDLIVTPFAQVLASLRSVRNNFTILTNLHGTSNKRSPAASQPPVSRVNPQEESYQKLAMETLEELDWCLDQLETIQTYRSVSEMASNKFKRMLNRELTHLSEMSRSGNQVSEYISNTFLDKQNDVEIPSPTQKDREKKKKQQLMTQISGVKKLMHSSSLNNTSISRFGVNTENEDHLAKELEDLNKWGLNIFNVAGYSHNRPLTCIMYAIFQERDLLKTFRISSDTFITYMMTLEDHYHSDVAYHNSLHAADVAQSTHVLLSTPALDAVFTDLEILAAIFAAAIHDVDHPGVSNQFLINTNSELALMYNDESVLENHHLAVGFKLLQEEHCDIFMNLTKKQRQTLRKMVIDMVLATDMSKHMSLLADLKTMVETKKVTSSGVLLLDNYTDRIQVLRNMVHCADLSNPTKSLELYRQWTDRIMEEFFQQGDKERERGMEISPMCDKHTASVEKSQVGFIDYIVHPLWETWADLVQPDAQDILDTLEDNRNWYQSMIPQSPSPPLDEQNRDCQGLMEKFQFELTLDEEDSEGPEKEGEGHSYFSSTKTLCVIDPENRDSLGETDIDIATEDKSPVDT
T2 sequence (P27815 whole entry, the tested form may be a part): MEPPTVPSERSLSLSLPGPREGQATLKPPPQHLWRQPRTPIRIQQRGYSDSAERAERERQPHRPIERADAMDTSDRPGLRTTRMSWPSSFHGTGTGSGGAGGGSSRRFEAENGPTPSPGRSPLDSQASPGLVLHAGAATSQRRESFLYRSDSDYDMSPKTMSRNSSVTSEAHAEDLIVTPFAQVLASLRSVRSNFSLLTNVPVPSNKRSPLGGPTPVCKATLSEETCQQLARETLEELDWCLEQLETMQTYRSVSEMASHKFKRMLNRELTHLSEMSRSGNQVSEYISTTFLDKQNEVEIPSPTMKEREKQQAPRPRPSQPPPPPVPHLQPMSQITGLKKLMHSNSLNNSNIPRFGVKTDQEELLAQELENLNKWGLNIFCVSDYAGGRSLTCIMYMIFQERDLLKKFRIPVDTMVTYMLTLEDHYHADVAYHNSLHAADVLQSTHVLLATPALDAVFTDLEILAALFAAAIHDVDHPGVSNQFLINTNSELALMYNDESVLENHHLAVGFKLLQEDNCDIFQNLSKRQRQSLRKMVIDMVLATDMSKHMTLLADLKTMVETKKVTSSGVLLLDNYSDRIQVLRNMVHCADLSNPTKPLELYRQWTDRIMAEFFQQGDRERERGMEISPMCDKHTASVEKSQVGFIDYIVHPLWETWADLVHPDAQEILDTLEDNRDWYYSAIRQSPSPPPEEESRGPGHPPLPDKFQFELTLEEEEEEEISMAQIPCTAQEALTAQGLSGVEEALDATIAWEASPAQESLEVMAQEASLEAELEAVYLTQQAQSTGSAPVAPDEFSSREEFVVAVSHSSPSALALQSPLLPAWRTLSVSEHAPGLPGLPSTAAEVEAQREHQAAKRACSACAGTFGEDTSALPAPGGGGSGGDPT
Voltage-gated inwardly rectifying potassium channel KCNH2, sequence (Q12809 whole entry): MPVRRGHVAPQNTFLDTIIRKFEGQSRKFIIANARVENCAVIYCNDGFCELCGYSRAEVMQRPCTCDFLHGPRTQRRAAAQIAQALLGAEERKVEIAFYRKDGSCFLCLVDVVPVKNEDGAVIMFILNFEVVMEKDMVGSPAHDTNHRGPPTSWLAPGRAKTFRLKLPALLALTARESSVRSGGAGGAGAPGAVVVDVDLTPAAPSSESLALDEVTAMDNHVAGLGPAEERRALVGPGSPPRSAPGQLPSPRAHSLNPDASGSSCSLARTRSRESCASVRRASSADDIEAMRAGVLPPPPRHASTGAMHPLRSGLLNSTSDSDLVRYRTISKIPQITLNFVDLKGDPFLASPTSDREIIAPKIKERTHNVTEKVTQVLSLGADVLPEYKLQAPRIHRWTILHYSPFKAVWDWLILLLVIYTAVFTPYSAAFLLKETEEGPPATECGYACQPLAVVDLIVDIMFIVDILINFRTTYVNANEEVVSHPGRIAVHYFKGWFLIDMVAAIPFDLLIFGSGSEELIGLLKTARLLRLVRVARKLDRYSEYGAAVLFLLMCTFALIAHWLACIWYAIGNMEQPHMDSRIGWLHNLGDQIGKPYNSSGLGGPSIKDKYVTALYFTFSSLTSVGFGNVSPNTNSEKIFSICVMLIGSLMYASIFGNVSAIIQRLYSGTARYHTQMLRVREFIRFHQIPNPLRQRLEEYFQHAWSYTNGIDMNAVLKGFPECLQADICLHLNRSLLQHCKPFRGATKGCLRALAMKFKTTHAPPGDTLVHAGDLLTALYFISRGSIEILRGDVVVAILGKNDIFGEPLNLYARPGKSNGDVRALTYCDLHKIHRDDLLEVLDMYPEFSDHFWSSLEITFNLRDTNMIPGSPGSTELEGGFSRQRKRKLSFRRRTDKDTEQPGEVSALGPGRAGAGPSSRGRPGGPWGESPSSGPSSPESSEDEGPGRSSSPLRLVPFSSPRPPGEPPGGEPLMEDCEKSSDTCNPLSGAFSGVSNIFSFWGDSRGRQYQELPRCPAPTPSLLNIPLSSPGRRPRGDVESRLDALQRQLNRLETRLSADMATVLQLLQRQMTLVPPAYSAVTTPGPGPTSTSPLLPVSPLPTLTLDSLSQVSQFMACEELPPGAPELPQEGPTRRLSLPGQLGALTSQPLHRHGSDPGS
Cytochrome P450 2D6, sequence (P10635 whole entry): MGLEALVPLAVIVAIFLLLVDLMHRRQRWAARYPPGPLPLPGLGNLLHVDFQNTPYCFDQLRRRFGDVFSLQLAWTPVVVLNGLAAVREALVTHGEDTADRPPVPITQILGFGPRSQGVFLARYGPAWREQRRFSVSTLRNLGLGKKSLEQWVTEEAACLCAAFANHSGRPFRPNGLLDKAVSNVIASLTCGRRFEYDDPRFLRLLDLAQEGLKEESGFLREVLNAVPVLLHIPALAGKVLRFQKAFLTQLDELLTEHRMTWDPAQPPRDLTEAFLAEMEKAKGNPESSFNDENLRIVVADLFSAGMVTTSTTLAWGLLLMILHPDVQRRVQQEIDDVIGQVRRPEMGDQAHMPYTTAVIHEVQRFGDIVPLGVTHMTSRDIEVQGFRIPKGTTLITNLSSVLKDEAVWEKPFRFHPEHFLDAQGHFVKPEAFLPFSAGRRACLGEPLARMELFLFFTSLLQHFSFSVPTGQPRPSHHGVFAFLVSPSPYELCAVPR
Dual specificity calcium/calmodulin-dependent 3',5'-cyclic nucleotide phosphodiesterase 1C, sequence (Q14123 whole entry, the tested form may be a part): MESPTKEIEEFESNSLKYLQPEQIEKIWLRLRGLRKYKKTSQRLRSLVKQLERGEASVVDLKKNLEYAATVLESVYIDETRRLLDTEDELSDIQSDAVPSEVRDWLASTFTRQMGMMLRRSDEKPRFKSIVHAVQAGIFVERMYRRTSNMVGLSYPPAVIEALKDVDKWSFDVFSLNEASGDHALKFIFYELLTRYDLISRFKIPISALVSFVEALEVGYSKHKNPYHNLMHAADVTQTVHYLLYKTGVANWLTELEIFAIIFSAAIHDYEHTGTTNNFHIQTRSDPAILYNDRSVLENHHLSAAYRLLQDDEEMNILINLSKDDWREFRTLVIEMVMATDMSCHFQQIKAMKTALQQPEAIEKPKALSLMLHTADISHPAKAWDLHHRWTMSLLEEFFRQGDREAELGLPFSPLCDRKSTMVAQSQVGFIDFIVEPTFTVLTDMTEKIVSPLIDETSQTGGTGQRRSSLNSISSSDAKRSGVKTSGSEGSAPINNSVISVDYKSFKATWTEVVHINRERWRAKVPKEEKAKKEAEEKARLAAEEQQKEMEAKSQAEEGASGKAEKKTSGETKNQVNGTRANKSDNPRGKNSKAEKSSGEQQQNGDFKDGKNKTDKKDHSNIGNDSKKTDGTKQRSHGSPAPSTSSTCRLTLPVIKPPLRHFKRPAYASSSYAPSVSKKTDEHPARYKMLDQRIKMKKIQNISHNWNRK
cGMP-dependent 3',5'-cyclic phosphodiesterase, sequence (O00408 whole entry, the tested form may be a part): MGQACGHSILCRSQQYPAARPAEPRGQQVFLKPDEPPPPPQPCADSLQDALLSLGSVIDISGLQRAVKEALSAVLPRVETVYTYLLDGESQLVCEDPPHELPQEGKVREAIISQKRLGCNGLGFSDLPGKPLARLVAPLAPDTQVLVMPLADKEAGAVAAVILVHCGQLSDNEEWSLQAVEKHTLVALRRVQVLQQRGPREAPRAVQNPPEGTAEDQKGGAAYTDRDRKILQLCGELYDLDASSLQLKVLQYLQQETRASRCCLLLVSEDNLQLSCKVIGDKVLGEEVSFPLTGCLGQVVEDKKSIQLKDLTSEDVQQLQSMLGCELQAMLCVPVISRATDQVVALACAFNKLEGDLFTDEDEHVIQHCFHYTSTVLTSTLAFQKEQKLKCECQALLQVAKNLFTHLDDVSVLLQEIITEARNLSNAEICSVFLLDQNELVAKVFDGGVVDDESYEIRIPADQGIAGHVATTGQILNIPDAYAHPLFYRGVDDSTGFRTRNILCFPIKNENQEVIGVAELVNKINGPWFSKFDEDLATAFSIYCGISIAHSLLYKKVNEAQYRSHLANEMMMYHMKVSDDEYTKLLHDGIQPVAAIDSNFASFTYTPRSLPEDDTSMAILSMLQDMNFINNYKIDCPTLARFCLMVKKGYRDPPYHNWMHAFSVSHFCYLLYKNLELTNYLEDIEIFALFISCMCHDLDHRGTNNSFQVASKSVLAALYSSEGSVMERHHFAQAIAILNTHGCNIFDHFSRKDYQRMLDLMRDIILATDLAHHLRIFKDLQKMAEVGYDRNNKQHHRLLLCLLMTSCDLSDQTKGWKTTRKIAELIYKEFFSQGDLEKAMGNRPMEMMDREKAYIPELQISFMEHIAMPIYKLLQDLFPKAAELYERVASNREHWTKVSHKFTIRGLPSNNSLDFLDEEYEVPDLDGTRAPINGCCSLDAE

O=C(O)Cc1ccc(Cc2cc(-c3cccc(Cl)c3)nc(C(F)(F)F)c2)cc1 [ZATOLMILAST]
remaining at 0.5 h, 1 µM [1]: 88 to 100%
fraction unbound [2]: 0.002 to 0.005
IC50 (Cytochrome P450 3A4): 15 µM
IC50 (Cytochrome P450 2D6): > 100 µM
IC50 (Cytochrome P450 2C9): > 51 µM
Imax [3]: 90.2%
Imax [4]: 89%
IC50 [5]: > 10 µM
half-life [6]: 10 to 12 h
inhibition [7]: inactive
bioavailability [8]: 80 to 100%
Activity [9]: Non-Toxic
Activity [10]: Toxic
Activity [11]: Toxic
Activity [12]: Non-Toxic
Activity (Mustela putorius furo): Non-Toxic
Activity (Cynomolgus monkey): Non-Toxic
inhibition (INH) [13]: Not Active
inhibition (INH) [14]: Not Active
inhibition (INH) [15]: Not Active
inhibition (INH) [16]: Not Active
inhibition (INH) [17]: Not Active
inhibition (INH) [18]: Not Active
inhibition (INH) [19]: Not Active
inhibition (INH) [20]: Not Active
inhibition (INH) [21]: Not Active
inhibition (INH) [22]: Not Active
inhibition (INH) [23]: Not Active
inhibition (INH) [24]: Not Active
inhibition (INH) [25]: Not Active
inhibition (INH) [26]: Not Active
inhibition (INH) [27]: Not Active
inhibition (INH) [28]: Not Active
Cmax [29]: 11475 ng/mL
